According to ChEMBL document CHEMBL1157746, “Function-oriented synthesis of simplified caprazamycins: discovery of oxazolidine-containing uridine derivatives as antibacterial agents against drug-resistant bacteria” (J Med Chem, 2010):
In brackets after ≈: the same amount, converted by molar mass.

What was measured:
[1] = biological target: T1, Phospho-N-acetylmuramoyl-pentapeptide-transferase (Bacillus subtilis (strain 168), UniProt Q03521); assay: Inhibition of Bacillus subtilis MraY after 30 mins using UDP-MurNAc-pentapeptide as substrate
T1 sequence (Q03521 whole entry): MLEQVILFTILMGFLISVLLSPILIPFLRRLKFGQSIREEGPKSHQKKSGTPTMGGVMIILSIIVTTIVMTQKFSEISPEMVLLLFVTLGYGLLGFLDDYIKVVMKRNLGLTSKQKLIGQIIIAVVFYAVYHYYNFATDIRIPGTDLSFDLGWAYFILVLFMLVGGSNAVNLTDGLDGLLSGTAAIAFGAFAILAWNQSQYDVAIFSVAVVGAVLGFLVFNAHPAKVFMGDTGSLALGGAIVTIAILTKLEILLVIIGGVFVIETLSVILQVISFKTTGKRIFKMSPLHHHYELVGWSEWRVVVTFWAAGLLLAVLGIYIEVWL

Staphylococcus aureus [2] = assay: Antibacterial activity against methicillin-sensitive Staphylococcus aureus ATCC 29213 after 20 hrs by two fold microdilution broth method; format: functional; settings: ATCC 29213, 20 h
Outline: (§1)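 NCCLS-recommended broth microdilution in cation-adjusted Mueller-Hinton broth; serial 2-fold compound dilutions; each well inoculated with 5×10⁴ CFU in 0.1 mL; incubated 35 °C for 20 h, then MIC (μg/mL) scored.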

Enterococcus faecium [3] = assay: Antibacterial activity against vancomycin-resistant Enterococcus faecium SR-7917 clinical isolate after 20 hrs by two fold microdilution broth method; format: functional; settings: SR7917, 20 h
Outline: (§2)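 NCCLS broth microdilution in cation-adjusted Mueller-Hinton broth. Serial 2-fold compound dilutions, inoculum 5×10⁴ CFU per well in 0.1 mL. Plates incubated at 35 °C for 20 h, then MIC (μg/mL) scored. Strains are clinical isolates from Japanese hospitals: MRSA SR3637, VanA E. faecalis SR7914, VanA E. faecium SR7917.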

Enterococcus faecalis [4] = assay: Antibacterial activity against Enterococcus faecalis ATCC 29212 after 20 hrs by two fold microdilution broth method; format: functional; settings: ATCC 29212, 20 h; outline: as §1
Enterococcus faecium [5] = assay: Antibacterial activity against Enterococcus faecium ATCC 19434 after 20 hrs by two fold microdilution broth method; format: functional; settings: ATCC 19434, 20 h; outline: as §1
Staphylococcus aureus [6] = assay: Antibacterial activity against methicillin-resistant Staphylococcus aureus SR-3637 clinical isolate after 20 hrs by two fold microdilution broth method; format: functional; settings: SR3637, 20 h; outline: as §2
Enterococcus faecalis [7] = assay: Antibacterial activity against vancomycin-resistant Enterococcus faecalis SR-7914 clinical isolate after 20 hrs by two fold microdilution broth method; format: functional; settings: SR7914, 20 h; outline: as §2

SMILES	IC50 [1] [µM]	MIC (Staphylococcus aureus [2]) [µg/mL]	MIC (Enterococcus faecium [3]) [µg/mL]	MIC (Enterococcus faecalis [4]) [µg/mL]	MIC (Enterococcus faecium [5]) [µg/mL]	MIC (Staphylococcus aureus [6]) [µg/mL]	MIC (Enterococcus faecalis [7]) [µg/mL]
CCCCCCCCCCCCCCCC(=O)N1[C@H](C(=O)OC)[C@@H]([C@H]2O[C@@H](n3ccc(=O)[nH]c3=O)[C@H](O)[C@@H]2O)O[C@@H]1CN.Cl	980	> 64	16	32	32	13	64
CCCCCCCCCCCCCCCC(=O)O[C@H]1CN[C@@H]([C@H](O[C@@H]2O[C@H](CN)[C@@H](O)[C@H]2O)[C@H]2O[C@@H](n3ccc(=O)[nH]c3=O)[C@H](O)[C@@H]2O)C(=O)N(C)[C@@H]1C(=O)O [DESMETHYLPALMITOYLCAPRAZOL]		0.5 (≈ 0.625 µM)	1 (≈ 1.25 µM)	0.5 (≈ 0.625 µM)	1 (≈ 1.25 µM)	0.5 (≈ 0.625 µM)	2 (≈ 2.5 µM)
CCCCCCCCCCCCNC(=O)[C@@H](N)[C@H](O[C@@H]1O[C@H](CN)[C@@H](O)[C@H]1O)[C@H]1O[C@@H](n2ccc(=O)[nH]c2=O)[C@H](O)[C@@H]1O.O=C(O)C(F)(F)F	18	64	16	16	16	64	32
CCCCCCCCCCCCCCCCNC(=O)[C@@H]1[C@@H]([C@H]2O[C@@H](n3ccc(=O)[nH]c3=O)[C@H](O)[C@@H]2O)O[C@H](CN)N1C(C)=O.Cl		16	16	32	16	32	16
CCCCCCCCCCCCCCCC(=O)N1[C@H](C(=O)OC(C)(C)C)[C@@H]([C@H]2O[C@@H](n3ccc(=O)[nH]c3=O)[C@H](O)[C@@H]2O)O[C@@H]1CCN		8 (≈ 12 µM)	8 (≈ 12 µM)	2 (≈ 3 µM)	2 (≈ 3 µM)	16 (≈ 24 µM)	2 (≈ 3 µM)
CCCCCCCCc1ccc(NC(=O)N[C@H](C(=O)O)[C@H](O[C@@H]2O[C@H](CN)[C@@H](O)[C@H]2O)[C@@H]2O[C@@H](n3ccc(=O)[nH]c3=O)[C@H](O)[C@@H]2O)cc1.O=C(O)C(F)(F)F	75	> 64	> 64	64	> 64	> 64	64
CCCCCCCCCCCCCCCC(=O)N1[C@H](C(=O)O)[C@@H]([C@H]2O[C@@H](n3ccc(=O)[nH]c3=O)[C@H](O)[C@@H]2O)O[C@@H]1CN	740	> 64	> 64	> 64	> 64	> 64	> 64
CN[C@H](CC(C)C)C(=O)N[C@H]1C(=O)N[C@@H](CC(N)=O)C(=O)N[C@H]2C(=O)N[C@H]3C(=O)N[C@H](C(=O)N[C@H](C(=O)O)c4cc(O)cc(O)c4-c4cc3ccc4O)[C@H](O)c3ccc(c(Cl)c3)Oc3cc2cc(c3O[C@@H]2O[C@H](CO)[C@@H](O)[C@H](O)[C@H]2O[C@H]2C[C@](C)(N)[C@H](O)[C@H](C)O2)Oc2ccc(cc2Cl)[C@H]1O [VANCOMYCIN]			> 64	1 (≈ 0.69 µM)	> 64		> 64
CCCCCCCCCCCCCCCC(=O)N1[C@H](C(=O)OC)[C@@H]([C@H]2O[C@@H](n3ccc(=O)[nH]c3=O)[C@H](O)[C@@H]2O)O[C@@H]1CCN.Cl	920	8	8	8	4	8	16
CCCCCCCCCCCCNC(=O)N[C@H](C(=O)O)[C@H](O[C@@H]1O[C@H](CN)[C@@H](O)[C@H]1O)[C@H]1O[C@@H](n2ccc(=O)[nH]c2=O)[C@H](O)[C@@H]1O.O=C(O)C(F)(F)F	36	> 64	> 64	64	> 64	> 64	64
CCCCCCCCCCCCCCCC(=O)N1[C@H](C(=O)O)[C@@H]([C@H]2O[C@@H](n3ccc(=O)[nH]c3=O)[C@H](O)[C@@H]2O)O[C@@H]1CCCN	360	> 64	> 64	> 64	> 64	> 64	> 64
CCCCCCCCCCCCCCCC(=O)N1[C@H](C(=O)OC)[C@@H]([C@H]2O[C@@H](n3ccc(=O)[nH]c3=O)[C@H](O)[C@@H]2O)O[C@@H]1CCN=[N+]=[N-]		> 64	64 (≈ 98.3 µM)	16 (≈ 24.6 µM)	64 (≈ 98.3 µM)	> 64	> 64
CCCCCCCCc1ccc(C(=O)N[C@H](C(=O)O)[C@H](O[C@@H]2O[C@H](CN)[C@@H](O)[C@H]2O)[C@H]2O[C@@H](n3ccc(=O)[nH]c3=O)[C@H](O)[C@@H]2O)cc1.O=C(O)C(F)(F)F	256	> 64	> 64	64	> 64	> 64	> 64
CCCCCCCCCCCC(=O)N[C@H](C(=O)O)[C@H](O[C@@H]1O[C@H](CN)[C@@H](O)[C@H]1O)[C@H]1O[C@@H](n2ccc(=O)[nH]c2=O)[C@H](O)[C@@H]1O.O=C(O)C(F)(F)F	63	> 64	> 64	> 64	> 64	> 64	> 64
CCCCCCCCCCCCCCCC(=O)N1[C@H](C(=O)OC)[C@@H]([C@H]2O[C@@H](n3ccc(=O)[nH]c3=O)[C@H](O)[C@@H]2O)O[C@@H]1CCCN.Cl	1200	8	4	8	8	8	16
CCCCCCCCCCCCCCCC(=O)N1[C@H](C(=O)O)[C@@H]([C@H]2O[C@@H](n3ccc(=O)[nH]c3=O)[C@H](O)[C@@H]2O)O[C@@H]1CCN	451	> 64	> 64	> 64	> 64	> 64	> 64
CCCCCCCCCCCCCCCCNC(=O)[C@@H]1[C@@H]([C@H]2O[C@@H](n3ccc(=O)[nH]c3=O)[C@H](O)[C@@H]2O)O[C@H](CCN)N1C(C)=O.Cl		16	16	16	16	16	16
CCCCCCCCc1ccc(NC(=O)[C@@H](N)[C@H](O[C@@H]2O[C@H](CN)[C@@H](O)[C@H]2O)[C@H]2O[C@@H](n3ccc(=O)[nH]c3=O)[C@H](O)[C@@H]2O)cc1.O=C(O)C(F)(F)F	46	64	32	16	32	64	64
CCCCCCCCCCCCCCCC(=O)N1[C@H](C(=O)OC)[C@@H]([C@H]2O[C@@H](n3ccc(=O)[nH]c3=O)[C@H](O)[C@@H]2O)O[C@@H]1CCCN=[N+]=[N-]		> 64	64 (≈ 96.3 µM)	32 (≈ 48.1 µM)	> 64	> 64	> 64
CCCCCCCCCCCCCCCCNC(=O)[C@@H]1[C@@H]([C@H]2O[C@@H](n3ccc(=O)[nH]c3=O)[C@H](O)[C@@H]2O)O[C@H](CCCN)N1C(C)=O.Cl		16	16	16	16	32	16
CCCCCCCCCCCCCCCC(=O)N1[C@H](C(=O)OC(C)(C)C)[C@@H]([C@H]2O[C@@H](n3ccc(=O)[nH]c3=O)[C@H](O)[C@@H]2O)O[C@@H]1CN		8 (≈ 12.3 µM)	4 (≈ 6.13 µM)	4 (≈ 6.13 µM)	4 (≈ 6.13 µM)	16 (≈ 24.5 µM)	2 (≈ 3.06 µM)
